Measurements collected from several papers.
Protocols differ between the studies behind these lines. pIC50: −log10 of the molar value.
Effect on: cell growth or viability

| SMILES | cell line | test | setting | endpoint | result |
| --- | --- | --- | --- | --- | --- |
| COc1cc(Nc2nccc(-c3cnn4nc(OC)ccc34)n2)cc(C(F)(F)F)c1 | HuTu80 | ATP luminescence | – | pIC50 | 6.82 |
| Oc1ccc(Nc2nc(-c3ccc(Cl)cc3)cs2)cc1 | 1205Lu | MTS | 72 h | pIC50 | 4.14 |
| CC(=O)O[C@H]1C(=O)[C@@]2(C)[C@H]([C@H](OC(=O)c3ccccc3)[C@]3(O)C[C@H](OC(=O)[C@H](O)[C@@H](NC(=O)c4ccccc4)c4ccccc4)C(C)=C1C3(C)C)[C@]1(OC(C)=O)CO[C@@H]1C[C@@H]2O | LN-18 | – | – | IC50 | 1 µg/mL |
| Cc1cc(Nc2ncc(Cl)c(Nc3ccccc3S(=O)(=O)C(C)C)n2)c(OC(C)C)cc1C1CCNCC1 | BJ | – | 72 h | pIC50 | 5.59 |
| CC(C)C(=O)Nc1ccc([N+](=O)[O-])c(C(F)(F)F)c1 | IOSE-144 | CCK-8 | 48 h | pIC50 | < 4.30 |
| COc1cc(N2CCC(N3CCN(C)CC3)CC2)ccc1Nc1ncc(Cl)c(Nc2ccccc2S(=O)(=O)C(C)C)n1 | BJ | – | 72 h | pIC50 | 6.05 |
| O=C(N/N=C/c1c(O)ccc2ccccc12)c1cc(-c2ccc3ccccc3c2)n[nH]1 | 1205Lu | MTS | 24 h | pIC50 | 4.69 |
| C[C@@H](Oc1cc(-c2cnn(C3CCNCC3)c2)cnc1N)c1c(Cl)ccc(F)c1Cl | SW-1736 | MTT | 72 h | pIC50 | 5.60 |
| COc1cc2c(Oc3ccc(NC(=O)C4(C(=O)Nc5ccc(F)cc5)CC4)cc3F)ccnc2cc1OCCCN1CCOCC1 | BJ | – | 72 h | pIC50 | 6.74 |
| CN(C)C/C=C/C(=O)Nc1cc2c(Nc3ccc(F)c(Cl)c3)ncnc2cc1O[C@H]1CCOC1 | KB-C2 | MTT | 72 h | pIC50 | 5.31 |
| Oc1ccc(-c2ccc3cc(O)ccc3c2)c(O)c1 | CHL | MTT | 24 h | IC50 | 119 µg/mL |
